Measurements: ChEMBL document CHEMBL1151917, “Dysideamine, a new sesquiterpene aminoquinone, protects hippocampal neuronal cells against iodoacetic acid-induced cell death” (Bioorg Med Chem, 2009)
Activity calls are given as the source filed them. No cut-off for these calls is given here.

Tests used:
HT-22 [1] = assay: Neuroprotective activity against iodoacetic acid-induced cell death in mouse HT22 cells assessed as survival at 10 uM treated 2 hrs after iodoacetic acid challenge measured after 20 hrs by MTT colorimetric assay; assay type: functional; conditions: read-out: Survival
Procedure, shortened: (§1)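 HT22 cells in DMEM/10% FBS, 5 × 10^3 cells/well, held 24 h at 37 °C under 5% CO2. Switched to DMEM/7.5% FBS with 20 µM iodoacetic acid for 2 h. Medium then replaced with fresh DMEM/10% FBS and compound added in EtOH. After a further 20 h, viability was read by MTT. Mean ± SEM, n = 3.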

HT-22 [2] = assay: Neuroprotective activity against iodoacetic acid-induced cell death in mouse HT22 cells assessed as survival treated 2 hrs after iodoacetic acid challenge measured after 20 hrs by MTT colorimetric assay; assay type: functional, cell-based; procedure, shortened: as §1
N2a [3] = assay: Induction of neuronal differentiation in mouse Neuro2a cells assessed as increase in acetylcholinesterase activity at 10 uM after 48 hrs by colorimetrically; assay type: functional, cell-based
Procedure, shortened: (§2)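 After 48 h treatment of Neuro 2A cells, AChE production was measured per 5 × 10^4 cells. Read-out was the colorimetric rate of acetylthiocholine hydrolysis.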

N2a [4] = assay: Induction of neurite out growth in mouse Neuro2a cells assessed as increase in percent of cells with outgrowth at 10 uM after 48 hrs by phase contrast microscopy; assay type: functional
Procedure, shortened: (§3)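 Neuro 2A cells in DMEM/10% FBS, seeded at 1 × 10^4 cells per well and grown 24 h. Medium renewed, then compound added in EtOH and cells held 48 h. Scored by phase contrast microscopy: neurite-bearing means processes longer than the cell body diameter. Percent of neurite-bearing cells counted from at least 300 cells in photomicrographs of representative-density areas.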

[5] = Cytotoxicity against mouse Neuro2a cells at 10 uM; assay type: cell-based; conditions: n2a
HT-22 [6] = assay: Neuroprotective activity in mouse HT22 cells assessed as inhibition of iodoacetic acid-induced intracellular ROS production at 10 uM treated 2 hrs after iodoacetic acid challenge; assay type: functional, cell-based
Procedure, shortened: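 HT22 cells at 5 × 10^4 cells/well were cultured 24 h, then given 20 µM iodoacetic acid in DMEM/7.5% FBS for 2 h. Cells went to normal growth medium with compound (10 µM) in EtOH. At the indicated times they were washed and loaded with 10 µM DCFH-DA in serum-free medium for 20 min in the dark. After a second wash, fluorescence was read at ex 485/em 530 nm.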

N2a [7] = assay: Induction of neuronal differentiation in mouse Neuro2a cells assessed as increase in acetylcholinesterase activity at 3 uM after 48 hrs by colorimetrically; assay type: functional, cell-based; procedure, shortened: as §2
HT-22 [8] = assay: Neuroprotective activity against iodoacetic acid-induced intracellular ATP depletion in mouse HT22 cells assessed as recovery of ATP treated 2 hrs after iodoacetic acid challenge after 4 to 8 hrs; assay type: functional, cell-based
Procedure, shortened: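 HT22 cells at 5 × 10^3 cells/well were exposed to […] for 2 h in DMEM/7.5% FBS. They were then moved to normal growth medium, with or without compound, for the indicated times. Intracellular ATP was read by CellTiter-Glo luminescence. Mean ± SEM, n = 3.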

N2a [9] = assay: Induction of neurite out growth in mouse Neuro2a cells assessed as increase in percent of cells with outgrowth at 3 uM after 48 hrs by phase contrast microscopy; assay type: functional; procedure, shortened: as §3

## COC1=CC(=O)C(O)=C(C[C@@]2(C)CC[C@]3(C)C(C)=CCC[C@H]3[C@H]2C)C1=O [BOLINAQUINONE]
HT-22 [1]
  viability at 10 µM: 57%

## CC1=CCC[C@H]2[C@@H](C)[C@@](C)(CC3=C(O)C(=O)C=C(N)C3=O)CC[C@]12C [DYSIDEAMINE]
HT-22 [2]
  Activity: Dose-dependent effect
N2a [3]
  Activity: Active
N2a [4]
  Activity: 25%
HT-22 [1]
  viability at 10 µM: 43%
[5]
  Activity: Non-toxic
HT-22 [6]
  Activity: Active
N2a [7]
  Activity: Active
HT-22 [8]
  Activity: Active
N2a [9]
  Activity: 40%
